Activity calls are given as the source filed them. The rule behind the calls is not given here. Non-standard residues stand in square brackets, D forms with d. Residues, ends and D or L forms follow the SMILES beside them.
Columns and labels:
Staphylococcus aureus [1] = assay: Antibacterial activity against Staphylococcus aureus Smith infected in ICR mouse assessed as survival rate at 100 ug, ip pretreated for 7 hrs before infection using 3 X 10^7 CFU inoculum measured on day 5; format: functional
Staphylococcus aureus [2] = assay: Antibacterial activity against Staphylococcus aureus Smith infected in ICR mouse assessed as survival rate at 100 ug, ip pretreated for 7 hrs before infection using 3 X 10^6 CFU inoculum measured on day 5; format: functional
Escherichia coli [3] = assay: Antibacterial activity against Escherichia coli EC14 infected in ICR mouse assessed as survival rate at 100 ug, ip pretreated for 7 hrs before infection using 2.5 X 10^4 CFU inoculum measured on day 5; format: functional
Escherichia coli [4] = assay: Antibacterial activity against Escherichia coli EC14 infected in ICR mouse assessed as survival rate at 100 ug, ip pretreated for 7 hrs before infection using 2.5 X 10^3 CFU inoculum measured on day 5; format: functional
Staphylococcus aureus [5] = assay: Antibacterial activity against Staphylococcus aureus Smith infected in ICR mouse assessed as survival rate at 100 ug, ip pretreated for 7 hrs before infection using 2 X 10^6 CFU inoculum measured on day 5 after bacterial infection; format: functional
Outline: (§1)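 Five-week-old female ICR mice got peptide intraperitoneally in 500 μl Dulbecco's PBS with 2% DMSO; vehicle controls got PBS/2% DMSO. The minimum lethal bacterial dose was given intraperitoneally at set intervals: S. aureus Smith 2 × 10⁶, E. faecalis SR1004 1.7 × 10⁸, E. coli EC14 2.3 × 10⁴ CFU/mouse. Survival was scored on day 5 (4 or 8 mice/group; Fisher's exact test).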

Enterococcus faecalis [6] = assay: Antibacterial activity against Enterococcus faecalis SR1004 infected in ICR mouse assessed as survival rate at 100 ug, ip pretreated for 7 hrs before infection using 1.7 X 10^8 inoculum measured on day 5 after bacterial infection; format: functional; outline: as §1
Escherichia coli [7] = assay: Antibacterial activity against Escherichia coli EC14 infected in ICR mouse assessed as survival rate at 100 ug, ip pretreated for 7 hrs before infection using 2.3 X 10^4 CFU inoculum measured on day 5 after bacterial infection; format: functional; outline: as §1
Staphylococcus aureus [8] = assay: Antibacterial activity against Staphylococcus aureus Smith by broth microdilution method; format: functional
Outline: (§2)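 MIC was determined by broth microdilution following NCCLS recommendations.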

Enterococcus faecalis [9] = assay: Antibacterial activity against Enterococcus faecalis SR1004 by broth microdilution method; format: functional; outline: as §2
Escherichia coli [10] = assay: Antibacterial activity against Escherichia coli EC14 by broth microdilution method; format: functional; outline: as §2
Staphylococcus aureus [11] = assay: Antibacterial activity against Staphylococcus aureus Smith infected in ICR mouse assessed as survival rate at 50 ug, ip treated 0.5 hrs after infection using 2 X 10^6 CFU inoculum measured on day 5 after bacterial infection; format: functional; outline: as §1
Staphylococcus aureus [12] = assay: Antibacterial activity against Staphylococcus aureus Smith infected in ICR mouse assessed as survival rate at 50 ug, ip treated at the time of infection using 2 X 10^6 CFU inoculum measured on day 5 after bacterial infection; format: functional; outline: as §1
Staphylococcus aureus [13] = assay: Antibacterial activity against Staphylococcus aureus Smith infected in ICR mouse assessed as survival rate at 50 ug, ip pretreated for 1 hr before infection using 2 X 10^6 CFU inoculum measured on day 5 after bacterial infection; format: functional; outline: as §1
Staphylococcus aureus [14] = assay: Antibacterial activity against Staphylococcus aureus Smith infected in ICR mouse assessed as survival rate at 50 ug, ip pretreated for 3 hrs before infection using 2 X 10^6 CFU inoculum measured on day 5 after bacterial infection; format: functional; outline: as §1
Staphylococcus aureus [15] = assay: Antibacterial activity against Staphylococcus aureus Smith infected in ICR mouse assessed as survival rate at 50 ug, ip pretreated for 7 hrs before infection using 2 X 10^6 CFU inoculum measured on day 5 after bacterial infection; format: functional; outline: as §1
Staphylococcus aureus [16] = assay: Antibacterial activity against Staphylococcus aureus Smith infected in ICR mouse assessed as survival rate at 50 ug, ip pretreated for 24 hrs before infection using 2 X 10^6 CFU inoculum measured on day 5 after bacterial infection; format: functional; outline: as §1
Staphylococcus aureus [17] = assay: Antibacterial activity against Staphylococcus aureus Smith infected in ICR mouse assessed as survival rate at 3.13 ug, ip pretreated for 7 hrs before infection using 2 X 10^6 CFU inoculum measured on day 5 after bacterial infection; format: functional; outline: as §1
Staphylococcus aureus [18] = assay: Antibacterial activity against Staphylococcus aureus Smith infected in ICR mouse assessed as survival rate at 12.5 ug, ip pretreated for 7 hrs before infection using 2 X 10^6 CFU inoculum measured on day 5 after bacterial infection; format: functional; outline: as §1
Staphylococcus aureus [19] = assay: Antibacterial activity against Staphylococcus aureus Smith infected in ICR mouse assessed as survival rate at 25 ug, ip pretreated for 7 hrs before infection using 2 X 10^6 CFU inoculum measured on day 5 after bacterial infection; format: functional; outline: as §1
Mus musculus [20] = assay: Induction of ROS generation in intraperitoneally dosed ICR mouse abdominal cavity neutrophils after 7 hrs by lucigenin-dependent chemiluminescence method; format: functional, organism-based
Outline: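 Peptide was injected intraperitoneally. After 7 h, peritoneal cells were collected by lavage with 5 ml cold saline, washed, and suspended at 2 × 10⁵ cells/ml in HEPES-buffered Hank's solution, pH 7.4. After 5 min at 37°C, lucigenin was added to 0.1 mM final. Chemiluminescence was read at 37°C in relative light units. The experiment was repeated and representative data shown.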

Mus musculus [21] = assay: Induction of neutrophil recruitment in intraperitoneally dosed ICR mouse abdominal cavity assessed as accumulation of neutrophils after 7 hrs using hematoxylin and eosin staining by microscopy; format: functional, organism-based
Outline: (§3)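 Peptide was injected intraperitoneally. After 7 h, the peritoneal cavity was lavaged with 5 ml cold sterile saline. Cells were washed, resuspended at 1 × 10⁶/ml in heat-inactivated FCS, cytocentrifuged, and stained with Diff-Quick. Total cells and neutrophils were counted by microscopy, and neutrophil percentage was averaged over five fields ± SD. Comparison used an unpaired t test after arcsine transformation.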

Mus musculus [22] = assay: Induction of neutrophil recruitment in intraperitoneally dosed ICR mouse abdominal cavity assessed as neutrophil level after 7 hrs using hematoxylin and eosin staining by microscopy; format: functional; outline: as §3
Staphylococcus aureus [23] = assay: Antibacterial activity against Staphylococcus aureus Cowan I infected in intraperitoneally dosed ICR mouse assessed as bacterial kill in abdomen pretreated for 7 hrs before infection using 4 X 10^5 CFU inoculum; format: functional
Outline: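 Peptide solution (500 μl) was injected ip. After 7 h, S. aureus Cowan I (4 × 10⁵ CFU/mouse) was introduced into the abdominal cavity for 15 min. The peritoneum was lavaged with 5 ml cold sterile saline, serially diluted in PBS and plated on LB agar for 18 h. Colonies were counted against saline-control mice (unpaired Student's t test).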

[24] = tested on: Peritoneal macrophage cell; assay: Induction of Mig/CXCL9 mRNA expression in TGC-elicited ICR mouse peritoneal macrophage at 25 ug/ml after 2.5 to 5 hrs by RT-PCR; format: functional, cell-based
Outline: (§4)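 Mouse peritoneal macrophages were elicited with 3 ml of 3% thioglycolate medium given intraperitoneally and collected 4 days later by lavage with cold PBS. Cells were seeded at 1 × 10⁶/ml in RPMI-1640 with 10% heat-inactivated FCS and allowed to adhere for 2 h at 37°C; nonadherent cells were then rinsed off. Cells were exposed to peptide at 25 μg/ml for 2.5, 5 or 7.5 h, with LPS at 100 ng/ml for 24 h as positive control. RT-PCR used 400 ng total RNA and 25–35 cycles, with ethidium bromide agarose gels and G3PDH primers; n = 3.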

[25] = tested on: Peritoneal macrophage cell; assay: Induction of Mig/CXCL9 mRNA expression in TGC-elicited ICR mouse peritoneal macrophage at 25 ug/ml after 7.5 hrs by RT-PCR; format: functional, cell-based; outline: as §4
Mus musculus [26] = species on record: Mus musculus; assay: Induction of Mig/CXCL9 mRNA expression in TGC-elicited ICR mouse peritoneal macrophage at 25 ug/ml after 5 hrs by RT-PCR; format: functional; outline: as §4

Molecule: CC(C)C[C@@H](NC(=O)[C@H](N)CCCCN)C(=O)N[C@H](CCCCN)C(=O)N[C@H](CC(C)C)C(=O)N[C@H](CC(C)C)C(=O)N[C@H](CC(C)C)C(=O)N[C@H](CC(C)C)C(=O)N[C@H](CC(C)C)C(=O)N[C@H](CCCCN)C(=O)N[C@H](CC(C)C)C(=O)N[C@H](CCCCN)C(N)=O (H-[dK][dL][dK][dL][dL][dL][dL][dL][dK][dL][dK]-NH2)
- Activity (Staphylococcus aureus [1]): 25%
- Activity (Staphylococcus aureus [2]): 50%
- Activity (Escherichia coli [3]): 100%
- Activity (Escherichia coli [4]): 100%
- Survival (Staphylococcus aureus [5]): 100%
- Survival (Enterococcus faecalis [6]): 100%
- Survival (Escherichia coli [7]): 75%
- MIC (Staphylococcus aureus [8]): > 625 µg/mL
- MIC (Enterococcus faecalis [9]): > 625 µg/mL
- MIC (Escherichia coli [10]): > 625 µg/mL
- Survival (Staphylococcus aureus [11]): 0%
- Survival (Staphylococcus aureus [12]): 0%
- Survival (Staphylococcus aureus [13]): 25%
- Survival (Staphylococcus aureus [14]): 62.5%
- Survival (Staphylococcus aureus [15]): 87.5%
- Survival (Staphylococcus aureus [16]): 0%
- Survival (Staphylococcus aureus [17]): 0%
- Survival (Staphylococcus aureus [18]): 0%
- Survival (Staphylococcus aureus [19]): 75%

Molecule: H-KLKLLLKLK-NH2
- Survival (Staphylococcus aureus [5]): 0%
- Activity (Mus musculus [20]): inactive

Molecule: H-KLKLLLLLKLK-NH2
- Survival (Staphylococcus aureus [5]): 75%
- Survival (Enterococcus faecalis [6]): 75%
- Survival (Escherichia coli [7]): 25%
- MIC (Staphylococcus aureus [8]): > 625 µg/mL
- MIC (Enterococcus faecalis [9]): > 625 µg/mL
- MIC (Escherichia coli [10]): > 625 µg/mL
- Activity (Mus musculus [21]): Active
- Activity (Mus musculus [22]): 40%
- Activity (Staphylococcus aureus [23]): 75%
- Activity [24]: Active
- Activity [25]: inactive
- Activity (Mus musculus [26]): Active
- Activity (Mus musculus [20]): Active

Reference: ChEMBL document CHEMBL1687732, “Prevention of death in bacterium-infected mice by a synthetic antimicrobial peptide, L5, through activation of host immunity” (2009)
